Measurements as given in the RNAGym collection of RNA variant scans (doi:10.1002/anie.201605470).

B1: Osa-1-4 twister ribozyme (parent)
chain: CCGCCUAACACUGCCAAUGCCGGUCCCAAGCCCGGAUAAAAGUGGAGGGGGCGG

Variants of: B1
Test: self-cleavage, relative activity (ratio to wild type); higher = more cleavage; co-transcriptional
How it was run: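 Relative activity is the fraction cleaved divided by that of the wild-type ribozyme. The library came from a DNA template for a 54-nucleotide Oryza sativa twister ribozyme, doped at the 48 positions downstream of the cleavage site with 97 % wild-type base and 1 % of each other base. After 2 h of in vitro transcription at 37 °C with co-transcriptional self-cleavage, the RNA was reverse-transcribed with a template-switching oligonucleotide, amplified by PCR and deep-sequenced, and reads with or without upstream sequence gave the cleavage status.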

First: A16G A39C
Second: A16G A39U
The self-cleavage of the first is higher: 1.01 for the first, 0.97 for the second.

First: A16G A39G
Second: C15U U18A
The self-cleavage of the first is higher: 0.9 for the first, 0.51 for the second.

Compared with C15U U18C, C15U U18G is lower in self-cleavage: 0.52 for the first, 0.39 for the second.

First: C15U C32U
Second: C15U C32G
The self-cleavage of the first is lower: 0.06 for the first, 0.08 for the second.

Compared with C15U C32A, A16C U18G is higher in self-cleavage: 0.03 for the first, 0.85 for the second.

First: A16C U18A
Second: A16C U18C
The self-cleavage of the first is higher: 0.92 for the first, 0.91 for the second.

First: A16G A41G
Second: A16G A41C
The self-cleavage of the first is lower: 0.74 for the first, 0.99 for the second.

First: A16G A41U
Second: C15U G22U
The self-cleavage of the first is higher: 1.05 for the first, 0.11 for the second.

First: C15U G22A
Second: C15U G22C
The self-cleavage of the first is higher: 0.17 for the first, 0.03 for the second.

First: A16G C21U
Second: A16G C21G
The self-cleavage of the first is higher: 0.98 for the first, 0.12 for the second.

Going from A16G C21A to A16G G30U, the self-cleavage falls from 0.8 to 0.04.

First: A16G G30C
Second: A16G G30A
The self-cleavage of the first is higher: 0.05 for the first, 0.04 for the second.

Compared with C15U G34A, C15U G34U is lower in self-cleavage: 0.21 for the first, 0.15 for the second.

Going from C15U G34C to A16C G44U, the self-cleavage rises from 0.09 to 0.94.

Compared with A16C G44A, A16C G44C is higher in self-cleavage: 0.95 for the first, 0.97 for the second.

First: C15U G13U
Second: C15U G13A
The self-cleavage of the first is lower: 0.02 for the first, 0.05 for the second.

Compared with C15U G13C, C15U C52U is higher in self-cleavage: 0.02 for the first, 0.48 for the second.

First: C15U C52A
Second: C15U C52G
The self-cleavage of the first is lower: 0.26 for the first, 0.41 for the second.

Going from A16C U12C to A16C U12A, the self-cleavage rises from 0.44 to 0.71.

First: A16C U12G
Second: A16C C21A
The self-cleavage of the first is lower: 0.09 for the first, 0.45 for the second.

Going from A16C C21U to A16C C21G, the self-cleavage falls from 0.93 to 0.08.

First: A16C C33U
Second: A16C C33A
The self-cleavage of the first is higher: 0.55 for the first, 0.08 for the second.

Going from A16C C33G to A16C G47U, the self-cleavage rises from 0.06 to 0.13.

Compared with A16C G47A, A16C G47C is lower in self-cleavage: 0.14 for the first, 0.05 for the second.

First: C15U U43G
Second: C15U U43A
The self-cleavage of the first is lower: 0.12 for the first, 0.16 for the second.

Compared with C15U U43C, A16G C52U is higher in self-cleavage: 0.09 for the first, 0.99 for the second.

First: A16G C52A
Second: A16G C52G
The self-cleavage of the first is lower: 0.97 for the first, 1 for the second.

Compared with A16G, A16C is lower in self-cleavage: 1.01 for the first, 0.97 for the second.

Going from A16G C9U to A16G C9A, the self-cleavage falls from 0.84 to 0.59.

Compared with A16G C9G, C15U G51C is lower in self-cleavage: 0.92 for the first, 0.04 for the second.

First: C15U G51A
Second: C15U G51U
The self-cleavage of the first is higher: 0.15 for the first, 0.07 for the second.

Compared with C15U G47A, C15U G47U is lower in self-cleavage: 0.06 for the first, 0.05 for the second.

First: C15U G47C
Second: A16C A29G
The self-cleavage of the first is lower: 0.05 for the first, 0.11 for the second.

First: A16C A29U
Second: A16C A29C
The self-cleavage of the first is higher: 0.07 for the first, 0.05 for the second.

Compared with A16C G50U, A16C G50A is lower in self-cleavage: 0.97 for the first, 0.71 for the second.

First: A16C G50C
Second: A16C U24C
The self-cleavage of the first is higher: 0.82 for the first, 0.17 for the second.

First: A16C U24G
Second: A16C U24A
The self-cleavage of the first is lower: 0.04 for the first, 0.11 for the second.

First: A16C G22U
Second: A16C G22C
The self-cleavage of the first is higher: 0.31 for the first, 0.07 for the second.

Going from A16C G22A to A16C A38C, the self-cleavage rises from 0.76 to 1.01.

Going from A16C A38U to A16C A38G, the self-cleavage falls from 1.01 to 0.96.

Compared with C15U G45U, C15U G45A is higher in self-cleavage: 0.03 for the first, 0.04 for the second.

First: C15U G45C
Second: A16G G19U
The self-cleavage of the first is lower: 0.04 for the first, 0.57 for the second.

First: A16G G19A
Second: A16G G19C
The self-cleavage of the first is higher: 0.98 for the first, 0.4 for the second.

Going from C15U U24A to C15U U24G, the self-cleavage falls from 0.04 to 0.03.

Going from C15U U24C to A16C A8G, the self-cleavage rises from 0.04 to 0.36.

First: A16C A8U
Second: A16C A8C
The self-cleavage of the first is higher: 0.19 for the first, 0.13 for the second.

First: A16C C27U
Second: A16C C27A
The self-cleavage of the first is lower: 0.1 for the first, 0.13 for the second.

Compared with A16C C27G, A16G G49A is higher in self-cleavage: 0.06 for the first, 0.27 for the second.

Compared with A16G G49U, A16G G49C is lower in self-cleavage: 0.3 for the first, 0.08 for the second.

Going from A16C G54A to A16C G54C, the self-cleavage falls from 0.86 to 0.82.

First: A16C G54U
Second: A16C C52G
The self-cleavage of the first is lower: 0.88 for the first, 0.96 for the second.

Going from A16C C52U to A16C C52A, the self-cleavage falls from 0.98 to 0.9.

First: A16G C27A
Second: A16G C27G
The self-cleavage of the first is higher: 0.38 for the first, 0.15 for the second.

First: A16G C27U
Second: A16C C25G
The self-cleavage of the first is higher: 0.37 for the first, 0.1 for the second.

First: A16C C25A
Second: A16C C25U
The self-cleavage of the first is lower: 0.08 for the first, 0.72 for the second.

Going from A16G C25A to A16G C25U, the self-cleavage rises from 0.24 to 0.94.

First: A16G C25G
Second: A16C A40C
The self-cleavage of the first is higher: 0.16 for the first, 0.07 for the second.

Compared with A16C A40U, A16C A40G is higher in self-cleavage: 0.52 for the first, 0.54 for the second.

First: A16G A40G
Second: A16G A40C
The self-cleavage of the first is higher: 0.77 for the first, 0.11 for the second.

First: A16G A40U
Second: A16C U43G
The self-cleavage of the first is higher: 0.88 for the first, 0.16 for the second.

Compared with A16C U43C, A16C U43A is higher in self-cleavage: 0.33 for the first, 0.7 for the second.

Compared with A16C G19A, A16C G19U is lower in self-cleavage: 0.62 for the first, 0.19 for the second.

First: A16C G19C
Second: A16C C31U
The self-cleavage of the first is lower: 0.13 for the first, 0.55 for the second.

First: A16C C31G
Second: A16C C31A
The self-cleavage of the first is higher: 0.1 for the first, 0.04 for the second.

C15U G30A and C15U G30C are the same in self-cleavage: 0.02 for the first, 0.02 for the second.

Going from C15U G30U to A16G G45A, the self-cleavage rises from 0.03 to 0.55.

Going from A16G G45C to A16G G45U, the self-cleavage rises from 0.08 to 0.19.

First: A16G G23U
Second: A16G G23A
The self-cleavage of the first is lower: 0.14 for the first, 0.68 for the second.

Compared with A16G G23C, A16G G13C is lower in self-cleavage: 0.09 for the first, 0.02 for the second.

Compared with A16G G13A, A16G G13U is lower in self-cleavage: 0.2 for the first, 0.04 for the second.

Compared with A16G C32U, A16G C32G is higher in self-cleavage: 0.09 for the first, 0.19 for the second.

Going from A16G C32A to A16G C20G, the self-cleavage rises from 0.08 to 0.19.

Going from A16G C20A to A16G C20U, the self-cleavage rises from 0.86 to 0.99.

Compared with A16G C31G, A16G C31A is lower in self-cleavage: 0.16 for the first, 0.03 for the second.

First: A16G C31U
Second: A16C G30C
The self-cleavage of the first is higher: 0.94 for the first, 0.05 for the second.

A16C G30A and A16C G30U are the same in self-cleavage: 0.04 for the first, 0.04 for the second.

First: A16C C11A
Second: A16C C11U
The self-cleavage of the first is lower: 0.58 for the first, 0.86 for the second.

Compared with A16C C11G, A16G C14U is higher in self-cleavage: 0.17 for the first, 0.64 for the second.

Compared with A16G C14A, A16G C14G is higher in self-cleavage: 0.15 for the first, 0.53 for the second.

Compared with A16G A38U, A16G A38C is lower in self-cleavage: 1.05 for the first, 0.98 for the second.

Compared with A16G A38G, A16G G42C is lower in self-cleavage: 0.97 for the first, 0.62 for the second.

Compared with A16G G42U, A16G G42A is higher in self-cleavage: 0.57 for the first, 0.86 for the second.

Compared with A16C G45C, A16C G45U is higher in self-cleavage: 0.05 for the first, 0.09 for the second.

Work on A16C G45A yielded a self-cleavage of 0.17.
